How the values were obtained:
[1] = target: Phosphatidylinositol 4,5-bisphosphate 3-kinase catalytic subunit beta isoform (Homo sapiens, UniProt P42338); assay: Inhibition of human recombinant p110beta
Method in brief: (§1)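 Recombinant p110/p85 complexes (p110d/p85 commercial; p110a/p85 and p110b/p85 prepared in-house), 0.1 µg enzyme with 10 µg L-α-phosphatidylinositol in Tris-HCl pH 7.4/NaCl/EDTA buffer, 1% DMSO final. 1 h at room temperature, stopped with HCl. Lipids extracted, resolved by TLC, radiolabel quantified. Means of two experiments.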

[2] = Antiproliferative activity against human NZOV9 cells; format: functional, cell-based
Method in brief: (§2)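 Early-passage human cancer cell lines grown in alpha-modified MEM with insulin, transferrin, selenite and 5% FBS; 1000 cells per well. Drug added in 10-fold concentration steps up to 20 µM; incubated five days under 5% O2, 5% CO2, 90% N2. [3H]thymidine (0.04 µCi/well) added for the last 6 h, incorporation counted. Duplicates per dose; IC50 from exponential least-squares fit.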

[3] = Antiproliferative activity against human NZB5 cells; format: functional, cell-based; method in brief: as §2
[4] = target: T1, Phosphatidylinositol 4,5-bisphosphate 3-kinase catalytic subunit delta isoform (Homo sapiens, UniProt O00329); assay: Inhibition of human recombinant p110delta; method in brief: as §1
T1 sequence (O00329 whole entry): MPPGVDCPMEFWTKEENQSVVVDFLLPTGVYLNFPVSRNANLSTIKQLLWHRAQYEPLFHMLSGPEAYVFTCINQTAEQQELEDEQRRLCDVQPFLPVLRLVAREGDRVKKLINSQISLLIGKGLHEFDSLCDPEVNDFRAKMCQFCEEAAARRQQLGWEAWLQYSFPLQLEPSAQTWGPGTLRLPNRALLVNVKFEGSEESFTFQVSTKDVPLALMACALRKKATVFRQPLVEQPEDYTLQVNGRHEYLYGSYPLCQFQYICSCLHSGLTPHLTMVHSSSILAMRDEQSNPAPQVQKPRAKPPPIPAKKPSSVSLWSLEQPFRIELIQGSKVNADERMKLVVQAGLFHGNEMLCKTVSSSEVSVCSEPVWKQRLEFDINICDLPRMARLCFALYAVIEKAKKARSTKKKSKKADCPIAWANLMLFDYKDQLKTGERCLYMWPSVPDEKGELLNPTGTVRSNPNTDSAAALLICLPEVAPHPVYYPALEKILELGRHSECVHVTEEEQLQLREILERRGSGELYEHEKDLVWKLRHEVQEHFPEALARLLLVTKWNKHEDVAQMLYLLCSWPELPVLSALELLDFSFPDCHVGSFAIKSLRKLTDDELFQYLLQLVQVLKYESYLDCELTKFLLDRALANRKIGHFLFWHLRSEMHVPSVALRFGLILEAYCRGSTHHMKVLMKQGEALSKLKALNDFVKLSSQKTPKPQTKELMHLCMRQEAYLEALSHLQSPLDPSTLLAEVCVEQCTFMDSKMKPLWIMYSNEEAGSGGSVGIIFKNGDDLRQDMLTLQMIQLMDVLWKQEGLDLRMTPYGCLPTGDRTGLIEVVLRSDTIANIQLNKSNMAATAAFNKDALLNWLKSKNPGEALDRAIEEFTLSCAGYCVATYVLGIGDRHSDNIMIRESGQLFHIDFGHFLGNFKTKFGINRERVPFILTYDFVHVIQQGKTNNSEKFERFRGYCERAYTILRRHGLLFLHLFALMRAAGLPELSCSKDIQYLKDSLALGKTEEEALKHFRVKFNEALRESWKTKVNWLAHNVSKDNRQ

[5] = target: Phosphatidylinositol 4,5-bisphosphate 3-kinase catalytic subunit alpha isoform (Homo sapiens, UniProt P42336); assay: Inhibition of human recombinant p110alpha; method in brief: as §1
Phosphatidylinositol 4,5-bisphosphate 3-kinase catalytic subunit alpha isoform, sequence (P42336 whole entry, canonical isoform): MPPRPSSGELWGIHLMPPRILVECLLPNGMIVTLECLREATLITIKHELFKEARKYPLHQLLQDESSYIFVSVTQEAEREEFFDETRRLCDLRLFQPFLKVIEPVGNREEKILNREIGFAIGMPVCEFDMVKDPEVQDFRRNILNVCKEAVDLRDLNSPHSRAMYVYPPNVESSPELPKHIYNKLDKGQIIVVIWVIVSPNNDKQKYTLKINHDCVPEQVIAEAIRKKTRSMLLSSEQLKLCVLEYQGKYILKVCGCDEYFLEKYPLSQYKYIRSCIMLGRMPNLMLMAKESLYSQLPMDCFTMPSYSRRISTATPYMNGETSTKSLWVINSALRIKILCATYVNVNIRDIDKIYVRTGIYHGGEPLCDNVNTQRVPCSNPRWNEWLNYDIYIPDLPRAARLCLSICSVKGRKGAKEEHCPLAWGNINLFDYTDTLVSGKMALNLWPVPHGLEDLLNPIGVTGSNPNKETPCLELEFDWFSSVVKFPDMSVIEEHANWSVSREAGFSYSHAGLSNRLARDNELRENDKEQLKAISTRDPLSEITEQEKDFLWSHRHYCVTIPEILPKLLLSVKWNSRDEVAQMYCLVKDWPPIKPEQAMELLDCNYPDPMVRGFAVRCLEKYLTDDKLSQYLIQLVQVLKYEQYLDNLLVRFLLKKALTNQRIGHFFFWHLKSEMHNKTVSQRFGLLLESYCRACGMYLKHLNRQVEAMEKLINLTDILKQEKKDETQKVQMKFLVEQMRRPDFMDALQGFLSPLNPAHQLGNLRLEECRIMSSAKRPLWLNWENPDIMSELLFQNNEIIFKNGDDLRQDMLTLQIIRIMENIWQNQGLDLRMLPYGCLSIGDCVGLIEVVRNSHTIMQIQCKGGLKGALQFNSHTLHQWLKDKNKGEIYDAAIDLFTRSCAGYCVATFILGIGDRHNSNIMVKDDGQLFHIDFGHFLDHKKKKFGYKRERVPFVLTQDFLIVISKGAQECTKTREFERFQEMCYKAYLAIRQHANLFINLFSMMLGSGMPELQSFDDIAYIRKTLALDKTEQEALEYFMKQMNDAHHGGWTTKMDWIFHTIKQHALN

Phosphatidylinositol 4,5-bisphosphate 3-kinase catalytic subunit beta isoform, sequence (P42338 whole entry, canonical isoform): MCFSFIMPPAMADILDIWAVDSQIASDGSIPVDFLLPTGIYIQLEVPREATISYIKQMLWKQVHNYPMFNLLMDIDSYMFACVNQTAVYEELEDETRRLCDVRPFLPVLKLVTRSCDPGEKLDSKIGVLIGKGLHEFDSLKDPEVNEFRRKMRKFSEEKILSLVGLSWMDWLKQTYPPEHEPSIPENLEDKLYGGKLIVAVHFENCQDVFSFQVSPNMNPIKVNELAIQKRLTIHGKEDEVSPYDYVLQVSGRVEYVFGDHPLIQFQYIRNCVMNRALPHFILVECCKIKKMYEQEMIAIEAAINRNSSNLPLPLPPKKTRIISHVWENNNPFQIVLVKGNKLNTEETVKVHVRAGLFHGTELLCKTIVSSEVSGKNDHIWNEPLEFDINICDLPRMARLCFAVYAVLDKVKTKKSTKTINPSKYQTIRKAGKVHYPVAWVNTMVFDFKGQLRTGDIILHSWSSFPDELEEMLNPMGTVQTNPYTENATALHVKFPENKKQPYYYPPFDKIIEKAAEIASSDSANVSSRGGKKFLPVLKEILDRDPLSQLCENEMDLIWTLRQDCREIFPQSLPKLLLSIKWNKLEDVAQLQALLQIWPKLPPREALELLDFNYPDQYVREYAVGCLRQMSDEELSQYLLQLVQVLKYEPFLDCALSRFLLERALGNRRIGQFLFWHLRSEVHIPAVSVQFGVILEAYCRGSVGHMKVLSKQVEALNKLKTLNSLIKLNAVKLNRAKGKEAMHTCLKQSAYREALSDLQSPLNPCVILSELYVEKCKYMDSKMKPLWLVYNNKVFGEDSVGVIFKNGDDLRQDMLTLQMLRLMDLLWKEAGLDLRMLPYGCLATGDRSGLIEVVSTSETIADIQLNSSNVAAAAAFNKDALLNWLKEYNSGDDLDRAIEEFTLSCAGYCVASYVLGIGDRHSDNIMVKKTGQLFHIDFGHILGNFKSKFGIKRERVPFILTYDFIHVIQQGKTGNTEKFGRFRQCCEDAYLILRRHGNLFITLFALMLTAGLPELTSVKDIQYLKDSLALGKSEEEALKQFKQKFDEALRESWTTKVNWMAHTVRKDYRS

SMILES	IC50 [1]	IC50 [4]	IC50 [5]	IC50 [2]	IC50 [3]
Cc1ccc([N+](=O)[O-])cc1S(=O)(=O)N(C)/N=C/c1cncn1C	> 10 µM	> 10 µM	> 10 µM	> 20 µM	> 20 µM
Cc1ccc([N+](=O)[O-])cc1S(=O)(=O)N(C)/N=C/c1csc2ccccc12	> 10 µM	> 10 µM	> 10 µM	> 20 µM	> 20 µM
Cc1ccc([N+](=O)[O-])cc1S(=O)(=O)N(C)/N=C/c1ncn2ccccc12	> 10 µM	> 10 µM	> 10 µM	–	3.3 µM
Cc1ccc([N+](=O)[O-])cc1S(=O)(=O)N(C)/N=C/c1cnc2ccccc2c1	> 10 µM	> 10 µM	> 10 µM	6 µM	3 µM
Cc1ccc([N+](=O)[O-])cc1S(=O)(=O)N(C)/N=C/c1cccc2ccccc12	> 10 µM	> 10 µM	> 10 µM	> 20 µM	> 20 µM
Cc1ccc([N+](=O)[O-])cc1S(=O)(=O)N(C)/N=C/c1cncc2c(Br)cccc12	> 10 µM	> 10 µM	> 10 µM	12 µM	5.7 µM
Cc1ccc([N+](=O)[O-])cc1S(=O)(=O)N(C)/N=C/c1cnc2ccc(Br)cn12	–	–	–	–	0.069 µM

Further lines, with some results ahead:

IC50 [1]	IC50 [4]	IC50 [5]	SMILES	IC50 [2]	IC50 [3]
> 10 µM	> 10 µM	2.3 µM	Cc1ccc([N+](=O)[O-])cc1S(=O)(=O)N(C)/N=C/c1ccnc2ccccc12	0.8 µM	1.5 µM
> 10 µM	> 10 µM	> 10 µM	Cc1ccc([N+](=O)[O-])cc1S(=O)(=O)N(C)/N=C/c1cn(C)c2ccccc12	> 20 µM	15 µM
> 10 µM	3.6 µM	0.8 µM	Cc1ccc([N+](=O)[O-])cc1S(=O)(=O)N(C)/N=C/c1cncc2ccccc12	0.5 µM	0.89 µM
> 10 µM	5.4 µM	0.86 µM	Cc1ccc([N+](=O)[O-])cc1S(=O)(=O)N(C)/N=C/c1cnc2ccccn12	0.68 µM	0.35 µM
> 10 µM	> 10 µM	> 10 µM	Cc1ccc([N+](=O)[O-])cc1S(=O)(=O)N(C)/N=C/c1cnc2n1CCCC2	10 µM	10 µM
> 10 µM	> 10 µM	> 10 µM	Cc1ccc([N+](=O)[O-])cc1S(=O)(=O)N(C)/N=C/c1cncc2cc(Br)ccc12	11 µM	6.6 µM
> 10 µM	9 µM	2.2 µM	Cc1ccc([N+](=O)[O-])cc1S(=O)(=O)N(C)/N=C/c1cncc2ccc(Br)cc12	4.2 µM	5.1 µM
> 10 µM	> 10 µM	5 µM	Cc1ccc([N+](=O)[O-])cc1S(=O)(=O)N(C)/N=C/c1onc2ccccc12	3.3 µM	3.9 µM
> 10 µM	> 10 µM	> 10 µM	Cc1ccc([N+](=O)[O-])cc1S(=O)(=O)N(C)/N=C/c1ncc2ccccn12	1.2 µM	2.1 µM
> 10 µM	> 10 µM	> 10 µM	Cc1ccc([N+](=O)[O-])cc1S(=O)(=O)N(C)/N=C/c1coc2ccccc12	8.5 µM	12 µM

Source: ChEMBL document CHEMBL1137518, “Synthesis, biological evaluation and molecular modelling of sulfonohydrazides as selective PI3K p110alpha inhibitors” (Bioorg Med Chem, 2007)
